Assay results as given in ChEMBL document CHEMBL4251569, “Camptothecin-psammaplin A hybrids as topoisomerase I and HDAC dual-action inhibitors” (Eur J Med Chem, 2018).
Calls of active or inactive are those of the source. No cut-off for these calls is given here.

Columns and labels:
[1] = system: L-428; test: cells; assay type: functional, cell-based; conditions: Homo sapiens, L-428, 72 h
[2] = system: OCI-Ly3; test: cells; conditions: Homo sapiens, OCI-Ly3, 72 h
[3] = system: DG-75; test: cells; assay type: functional, cell-based; conditions: Homo sapiens, DG-75, 72 h
[4] = cells; assay type: functional, cell-based; conditions: Homo sapiens, A2780/DX, 72 h
[5] = system: MM473; test: Cell cycle arrest in human MM473 cells assessed as accumulation at G0/G1 phase at 4 uM after 72 hrs by propidium iodide staining-based flow cytometric method (reference value: 80.2%); assay type: functional
[6] = target: Histone deacetylase (HDAC1 and HDAC2) (Homo sapiens) (UniProt Q13547+Q92769); test: Inhibition of HDAC1/2 in human MM473 cells assessed as increase in hyperacetylation of nuclear histone H4 at 0.2 to 0.5 uM after 24 hrs by Western blot method; assay type: cell-based
Chain of Histone deacetylase (HDAC1 and HDAC2) (Homo sapiens) (Q13547 whole entry, looked up): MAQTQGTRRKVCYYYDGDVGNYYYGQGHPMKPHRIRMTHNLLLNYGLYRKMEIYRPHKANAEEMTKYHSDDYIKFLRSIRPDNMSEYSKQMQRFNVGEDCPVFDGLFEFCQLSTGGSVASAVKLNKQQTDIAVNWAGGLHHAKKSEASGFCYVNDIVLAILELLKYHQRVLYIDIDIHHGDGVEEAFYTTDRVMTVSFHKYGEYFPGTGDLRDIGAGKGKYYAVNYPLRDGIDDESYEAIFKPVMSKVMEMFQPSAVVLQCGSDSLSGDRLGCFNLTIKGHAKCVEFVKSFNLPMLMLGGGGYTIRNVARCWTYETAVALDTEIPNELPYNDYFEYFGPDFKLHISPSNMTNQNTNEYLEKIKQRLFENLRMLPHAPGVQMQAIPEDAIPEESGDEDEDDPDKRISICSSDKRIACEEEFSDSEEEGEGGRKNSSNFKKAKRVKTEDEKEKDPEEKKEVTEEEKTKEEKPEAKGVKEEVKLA
Chain of Histone deacetylase (HDAC1 and HDAC2) (Homo sapiens) (Q92769 whole entry, looked up): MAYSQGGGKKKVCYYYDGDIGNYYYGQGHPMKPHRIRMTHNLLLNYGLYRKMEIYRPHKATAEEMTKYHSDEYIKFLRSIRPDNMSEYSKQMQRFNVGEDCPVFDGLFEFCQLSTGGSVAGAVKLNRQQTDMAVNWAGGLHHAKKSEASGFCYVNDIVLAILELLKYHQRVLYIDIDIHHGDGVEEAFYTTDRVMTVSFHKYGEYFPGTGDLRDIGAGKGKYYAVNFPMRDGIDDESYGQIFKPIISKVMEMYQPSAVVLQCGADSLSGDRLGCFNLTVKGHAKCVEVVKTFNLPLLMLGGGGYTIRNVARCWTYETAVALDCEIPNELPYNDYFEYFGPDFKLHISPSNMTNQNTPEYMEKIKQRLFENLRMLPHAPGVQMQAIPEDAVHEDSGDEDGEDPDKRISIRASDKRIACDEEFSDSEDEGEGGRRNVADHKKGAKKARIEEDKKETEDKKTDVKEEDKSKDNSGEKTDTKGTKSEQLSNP
How it was run: (§1)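 MM473 cells treated 24 h (0.2 and 0.5 µM), lysed in NP-40 or RIPA with protease/phosphatase inhibitors; 40 µg protein run on SDS-PAGE, transferred to nitrocellulose, blocked in 5% milk/TBST, probed overnight for acetyl-H4, H4, acetyl-tubulin and α-tubulin, HRP secondaries, ECL chemiluminescence; band density normalised to α-tubulin.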

[7] = system: A2780; test: cells; assay type: functional, cell-based; conditions: Homo sapiens, A2780, 72 h
[8] = target: Polyamine deacetylase HDAC10 (Homo sapiens, UniProt Q969S8); test: Inhibition of HDAC10 (unknown origin) using RHKK(Ac)AMC as substrate after 1 to 2 hrs by fluorescence assay
Chain of Polyamine deacetylase HDAC10 (Q969S8 whole entry): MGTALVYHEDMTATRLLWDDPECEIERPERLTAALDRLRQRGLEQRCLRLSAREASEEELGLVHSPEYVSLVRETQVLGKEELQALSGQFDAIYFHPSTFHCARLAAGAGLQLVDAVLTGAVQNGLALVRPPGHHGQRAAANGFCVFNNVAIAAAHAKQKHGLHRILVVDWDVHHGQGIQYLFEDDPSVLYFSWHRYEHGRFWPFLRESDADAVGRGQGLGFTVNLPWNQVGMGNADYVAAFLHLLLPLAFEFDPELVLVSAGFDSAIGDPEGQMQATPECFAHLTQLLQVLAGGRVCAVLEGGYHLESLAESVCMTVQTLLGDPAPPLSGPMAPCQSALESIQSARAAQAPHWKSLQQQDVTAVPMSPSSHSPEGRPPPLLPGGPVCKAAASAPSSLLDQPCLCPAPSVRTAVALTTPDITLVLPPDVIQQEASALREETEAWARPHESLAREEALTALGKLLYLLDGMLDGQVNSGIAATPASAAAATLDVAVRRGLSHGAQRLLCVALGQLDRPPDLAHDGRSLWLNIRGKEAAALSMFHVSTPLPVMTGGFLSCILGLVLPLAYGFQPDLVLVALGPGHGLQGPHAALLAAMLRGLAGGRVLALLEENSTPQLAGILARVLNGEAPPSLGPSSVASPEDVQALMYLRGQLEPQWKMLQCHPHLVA

[9] = cells; assay type: functional, cell-based; conditions: Homo sapiens, MM487, 72 h
[10] = system: MM473; test: Cell cycle arrest in human MM473 cells assessed as accumulation at S phase at 4 uM after 24 hrs by propidium iodide staining-based flow cytometric method (reference value: 29.8%); assay type: functional
[11] = system: MM473; test: Cell cycle arrest in human MM473 cells assessed as accumulation at G0/G1 phase at 4 uM after 48 hrs by propidium iodide staining-based flow cytometric method (reference value: 71.8%); assay type: functional
[12] = target: Protein deacetylase HDAC6 (Homo sapiens) (UniProt Q9UBN7); test: Inhibition of HDAC6 in human MM473 cells assessed as increase in hyperacetylation of cytoplasmic alpha-tubulin at 0.2 to 0.5 uM after 24 hrs by Western blot method; assay type: cell-based
Chain of Protein deacetylase HDAC6 (Homo sapiens) (Q9UBN7 whole entry): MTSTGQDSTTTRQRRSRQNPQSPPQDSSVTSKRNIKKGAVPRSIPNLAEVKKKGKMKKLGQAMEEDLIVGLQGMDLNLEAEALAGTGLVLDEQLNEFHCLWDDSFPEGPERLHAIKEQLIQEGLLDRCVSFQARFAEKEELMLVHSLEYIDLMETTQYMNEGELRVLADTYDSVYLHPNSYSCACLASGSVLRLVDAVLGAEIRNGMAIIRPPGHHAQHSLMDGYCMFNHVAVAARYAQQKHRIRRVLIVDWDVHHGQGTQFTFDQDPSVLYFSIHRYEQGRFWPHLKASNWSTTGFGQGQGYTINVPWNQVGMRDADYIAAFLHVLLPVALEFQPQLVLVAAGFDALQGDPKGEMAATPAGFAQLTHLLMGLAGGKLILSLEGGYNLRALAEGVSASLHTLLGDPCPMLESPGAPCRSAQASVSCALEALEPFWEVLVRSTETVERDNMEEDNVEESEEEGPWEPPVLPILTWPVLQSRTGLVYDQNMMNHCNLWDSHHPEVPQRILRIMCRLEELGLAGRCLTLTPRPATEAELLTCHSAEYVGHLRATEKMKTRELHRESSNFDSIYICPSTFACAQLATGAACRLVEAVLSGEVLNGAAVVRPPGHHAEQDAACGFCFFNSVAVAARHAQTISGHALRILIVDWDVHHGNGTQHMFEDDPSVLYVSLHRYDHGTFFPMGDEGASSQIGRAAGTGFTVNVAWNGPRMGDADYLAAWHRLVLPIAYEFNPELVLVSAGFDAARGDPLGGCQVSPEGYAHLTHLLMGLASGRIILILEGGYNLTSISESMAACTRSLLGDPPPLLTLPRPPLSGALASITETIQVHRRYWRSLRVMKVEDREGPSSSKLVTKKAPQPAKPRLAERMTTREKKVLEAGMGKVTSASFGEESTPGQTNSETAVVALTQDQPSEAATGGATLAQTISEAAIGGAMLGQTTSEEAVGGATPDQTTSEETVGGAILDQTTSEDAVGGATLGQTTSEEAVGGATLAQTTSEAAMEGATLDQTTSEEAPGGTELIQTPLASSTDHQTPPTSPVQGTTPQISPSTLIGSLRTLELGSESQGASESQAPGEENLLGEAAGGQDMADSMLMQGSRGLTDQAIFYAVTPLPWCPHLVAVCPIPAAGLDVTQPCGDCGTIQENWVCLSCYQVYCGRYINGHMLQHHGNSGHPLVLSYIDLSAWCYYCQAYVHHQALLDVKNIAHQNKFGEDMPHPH
How it was run: as §1

[13] = target: Histone deacetylase 2 (Homo sapiens, UniProt Q92769); test: Inhibition of HDAC2 (unknown origin) using RHKK(Ac)AMC as substrate after 1 to 2 hrs by fluorescence assay
Chain of Histone deacetylase 2 (Q92769 whole entry): as the sequence (Q92769 whole entry, looked up) above

[14] = system: MM473; test: cells; assay type: functional, cell-based; conditions: Homo sapiens, MM473, 72 h
[15] = system: HeLa; test: cells; assay type: functional, cell-based; conditions: Homo sapiens, 72 h
[16] = Cell cycle arrest in human MM487 cells assessed as accumulation at G2/M at 0.3 uM after 24 hrs by propidium iodide staining-based flow cytometric method (reference value: 16.9%); assay type: functional
[17] = Cell cycle arrest in human MM487 cells assessed as accumulation at G0/G1 phase at 0.3 uM after 72 hrs by propidium iodide staining-based flow cytometric method (reference value: 80%); assay type: functional
[18] = system: CAPAN-1; test: cells; assay type: functional, cell-based; conditions: Homo sapiens, CAPAN-1, 72 h
[19] = Cell cycle arrest in human MM487 cells assessed as accumulation at S phase at 0.3 uM after 72 hrs by propidium iodide staining-based flow cytometric method (reference value: 14.6%); assay type: functional
[20] = system: MM473; test: Induction of apoptosis in human MM473 cells at 4 uM after 48 hrs by propidium iodide staining-based flow cytometric method (reference value: […]); assay type: functional
[21] = Induction of apoptosis in human MM487 cells at 0.3 uM after 48 hrs by propidium iodide staining-based flow cytometric method (reference value: 0.3%); assay type: functional
[22] = system: MM473; test: Cell cycle arrest in human MM473 cells assessed as accumulation at G0/G1 phase at 4 uM after 24 hrs by propidium iodide staining-based flow cytometric method (reference value: 54.5%); assay type: functional
[23] = system: HepG2; test: Antiproliferative activity against human HepG2 cells after 72 hrs by SRB assay; assay type: functional, cell-based; conditions: HepG2, 72 h
[24] = system: Mus musculus; test: Toxicity in CD1 nude mouse xenografted with human MM473 cells assessed as body weight loss at 90 mg/kg, iv administered every 4 days per week for 3 weeks measured during compound dosing and on day 40 post last dose; assay type: organism-based; conditions: in vivo
How it was run: (§2)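 MM473 mesothelioma cells (F-10, 10% FBS, G418; mycoplasma-checked, >95% viable) injected intrapleurally, 1x10⁶ in 200 µl M199 per CD-1 nude mouse. Treatment i.v. from day 15 when tumours were growing, in 10% 1:1 ethanol–Cremophor in saline, q4dx3w; vehicle control. Tumour burden followed weekly by IVIS bioluminescence after i.p. D-luciferin (100 µL/10 g), as average radiance; body weight recorded.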

[25] = system: NCI-H460; test: cells; assay type: functional, cell-based; conditions: Homo sapiens, NCI-H460, 72 h
[26] = system: KM-H2; test: cells; conditions: Homo sapiens, KM-H2, 72 h
[27] = target: Histone deacetylase 1 (Homo sapiens, UniProt Q13547); test: Inhibition of HDAC1 (unknown origin) using RHKK(Ac)AMC as substrate after 1 to 2 hrs by fluorescence assay
Chain of Histone deacetylase 1 (Q13547 whole entry): as the sequence (Q13547 whole entry, looked up) above

[28] = system: A-431; test: cells; assay type: functional, cell-based; conditions: Homo sapiens, A-431, 72 h
[29] = target: Histone deacetylase 4 (Homo sapiens, UniProt P56524); test: Inhibition of HDAC4 (unknown origin) using fluorogenic substrate after 1 to 2 hrs by fluorescence assay
Chain of Histone deacetylase 4 (P56524 whole entry): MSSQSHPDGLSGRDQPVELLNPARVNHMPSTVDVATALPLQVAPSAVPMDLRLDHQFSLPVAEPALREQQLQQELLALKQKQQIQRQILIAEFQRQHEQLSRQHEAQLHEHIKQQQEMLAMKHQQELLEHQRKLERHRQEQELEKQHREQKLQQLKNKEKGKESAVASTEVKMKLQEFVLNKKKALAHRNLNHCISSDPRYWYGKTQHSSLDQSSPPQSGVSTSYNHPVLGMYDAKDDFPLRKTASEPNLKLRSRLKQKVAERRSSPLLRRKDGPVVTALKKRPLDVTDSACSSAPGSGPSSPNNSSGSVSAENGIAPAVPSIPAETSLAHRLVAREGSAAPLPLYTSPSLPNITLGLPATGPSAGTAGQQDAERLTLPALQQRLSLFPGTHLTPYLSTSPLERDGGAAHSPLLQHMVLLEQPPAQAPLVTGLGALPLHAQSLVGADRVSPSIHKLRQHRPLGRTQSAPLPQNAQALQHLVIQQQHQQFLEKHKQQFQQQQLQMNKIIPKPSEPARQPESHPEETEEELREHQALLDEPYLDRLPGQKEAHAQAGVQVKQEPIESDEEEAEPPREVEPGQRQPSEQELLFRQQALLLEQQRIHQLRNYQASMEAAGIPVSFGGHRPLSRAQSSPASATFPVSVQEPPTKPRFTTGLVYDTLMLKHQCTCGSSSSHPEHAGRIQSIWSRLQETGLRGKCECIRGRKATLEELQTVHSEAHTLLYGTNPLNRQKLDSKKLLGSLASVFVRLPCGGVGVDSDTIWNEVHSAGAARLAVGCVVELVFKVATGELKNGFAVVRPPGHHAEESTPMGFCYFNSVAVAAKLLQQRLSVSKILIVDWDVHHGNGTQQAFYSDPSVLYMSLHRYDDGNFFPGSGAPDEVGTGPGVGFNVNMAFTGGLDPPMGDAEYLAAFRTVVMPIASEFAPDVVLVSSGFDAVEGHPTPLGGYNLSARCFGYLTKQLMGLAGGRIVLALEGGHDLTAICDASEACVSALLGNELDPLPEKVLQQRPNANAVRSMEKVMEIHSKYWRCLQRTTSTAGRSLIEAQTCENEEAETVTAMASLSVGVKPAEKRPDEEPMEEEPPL
How it was run: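 Purified HDAC4 preincubated with compound (10 concentrations from 10 µM, triplicate, final 1% DMSO) in 50 mM Tris-HCl pH 8.0, 137 mM NaCl, 2.7 mM KCl, 1 mM MgCl2, 1 mg/ml BSA. Class 2a trifluoroacetyl-lysine fluorogenic substrate added and incubated 1–2 h at 30 °C. Developer with TMP269 stops the reaction; fluorescence read at ex 360/em 460 at plateau. Activity is relative to DMSO, and IC50 comes from a sigmoidal fit.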

[30] = system: MM473; test: Cell cycle arrest in human MM473 cells assessed as accumulation at G2/M phase at 4 uM after 48 hrs by propidium iodide staining-based flow cytometric method (reference value: 4.3%); assay type: functional
[31] = Cell cycle arrest in human MM487 cells assessed as accumulation at S phase at 0.3 uM after 24 hrs by propidium iodide staining-based flow cytometric method (reference value: 25.2%); assay type: functional
[32] = system: MM473; test: Cell cycle arrest in human MM473 cells assessed as accumulation at G2/M at 4 uM after 24 hrs by propidium iodide staining-based flow cytometric method (reference value: 15.7%); assay type: functional
[33] = cells; assay type: functional, cell-based; conditions: Homo sapiens, MINO, 72 h
[34] = Cell cycle arrest in human MM487 cells assessed as accumulation at G2/M phase at 0.3 uM after 48 hrs by propidium iodide staining-based flow cytometric method (reference value: 12.5%); assay type: functional
[35] = Cell cycle arrest in human MM487 cells assessed as accumulation at G0/G1 phase at 0.3 uM after 48 hrs by propidium iodide staining-based flow cytometric method (reference value: 73.8%); assay type: functional
[36] = Induction of apoptosis in human MM487 cells at 0.3 uM after 24 hrs by propidium iodide staining-based flow cytometric method (reference value: 0.5%); assay type: functional
[37] = system: MM473; test: Cell cycle arrest in human MM473 cells assessed as accumulation at S phase at 4 uM after 72 hrs by propidium iodide staining-based flow cytometric method (reference value: 15.1%); assay type: functional
[38] = Induction of apoptosis in human MM487 cells at 0.3 uM after 72 hrs by propidium iodide staining-based flow cytometric method (reference value: 0.6%); assay type: functional
[39] = Cell cycle arrest in human MM487 cells assessed as accumulation at S phase at 0.3 uM after 48 hrs by propidium iodide staining-based flow cytometric method (reference value: 13.7%); assay type: functional
[40] = system: MM473; test: Antitumor activity against human MM473 cells xenografted in CD1 nude mouse assessed as inhibition of tumor volume at 90 mg/kg, iv administered every 4 days per week for 3 weeks measured 10 days post last dose by luciferase reporter assay relative to vehicle-treated control; assay type: functional
How it was run: as §2

[41] = system: NB-4; test: cells; assay type: functional, cell-based; conditions: Homo sapiens, NB-4, 72 h
[42] = system: HT-29; test: Antiproliferative activity against human HT-29 cells after 72 hrs by SRB assay; assay type: functional, cell-based; conditions: HT-29, 72 h
[43] = system: DU-145; test: cells; assay type: functional, cell-based; conditions: Homo sapiens, DU-145, 72 h
[44] = target: Protein deacetylase HDAC6 (Homo sapiens, UniProt Q9UBN7); test: Inhibition of HDAC6 (unknown origin) using RHKK(Ac)AMC as substrate after 1 to 2 hrs by fluorescence assay
Chain of Protein deacetylase HDAC6 (Q9UBN7 whole entry): as the sequence (Q9UBN7 whole entry) above

[45] = cells; assay type: functional, cell-based; conditions: Homo sapiens, 72 h
[46] = system: MM473; test: Induction of apoptosis in human MM473 cells at 4 uM after 72 hrs by propidium iodide staining-based flow cytometric method (reference value: 1.4%); assay type: functional
[47] = system: U2932; test: cells; assay type: functional, cell-based; conditions: Homo sapiens, U2932, 72 h
[48] = Cell cycle arrest in human MM487 cells assessed as accumulation at G2/M phase at 0.3 uM after 72 hrs by propidium iodide staining-based flow cytometric method (reference value: 5.4%); assay type: functional
[49] = Cell cycle arrest in human MM487 cells assessed as accumulation at G0/G1 phase at 0.3 uM after 24 hrs by propidium iodide staining-based flow cytometric method (reference value: 57.9%); assay type: functional
[50] = system: MM473; test: Induction of apoptosis in human MM473 cells at 4 uM after 24 hrs by propidium iodide staining-based flow cytometric method (reference value: 2.5%); assay type: functional
[51] = system: JeKo-1; test: cells; assay type: functional, cell-based; conditions: Homo sapiens, JeKo-1, 72 h
[52] = system: MM473; test: Cell cycle arrest in human MM473 cells assessed as accumulation at G2/M phase at 4 uM after 72 hrs by propidium iodide staining-based flow cytometric method (reference value: 4.6%); assay type: functional
[53] = system: MM473; test: Cell cycle arrest in human MM473 cells assessed as accumulation at S phase at 4 uM after 48 hrs by propidium iodide staining-based flow cytometric method (reference value: 23.9%); assay type: functional
[54] = cells; assay type: functional, cell-based; conditions: Homo sapiens, 72 h; remark: listed apart in the source

CC[C@@]1(O)C(=O)OCc2c1cc1n(c2=O)Cc2c-1nc1ccccc1c2/C=N/OCCCCCC(=O)NCCSSCCNC(=O)/C(Cc1ccc(O)c(Br)c1)=N\O
IC50 [1]: 600 nM
IC50 [2]: 100 nM
IC50 [3]: 8400 nM
IC50 [4]: 830 nM
Activity [5]: 6.2%
inhibition [6]: Active
IC50 [7]: 220 nM
IC50 [8]: 7.55 nM
IC50 [9]: 130 nM
Activity [10]: 58.97%
Activity [11]: 4.5%
inhibition [12]: inactive
IC50 [13]: 327 nM
IC50 [14]: 1900 nM
IC50 [15]: 470 nM
Activity [16]: 1.8%
Activity [17]: 19.6%
IC50 [18]: 50 nM
Activity [19]: 59.2%
Activity [20]: 9.9%
Activity [21]: 13.1%
Activity [22]: 28%
IC50 [23]: 760 nM
Activity [24]: Non-Toxic
IC50 [25]: 170 nM
IC50 [26]: 280 nM
IC50 [27]: 150 nM
IC50 [28]: 180 nM
IC50 [29]: Not Active
Activity [30]: 12%
Activity [31]: 77.62%
Activity [32]: 13.1%
IC50 [33]: 35 nM
Activity [34]: 15.7%
Activity [35]: 16.5%
Activity [36]: 2.6%
Activity [37]: 79.3%
Activity [38]: 25.4%
Activity [39]: 67.8%
inhibition in vivo at 90 mg/kg [40]: 78%
IC50 [41]: 47 nM
IC50 [42]: 660 nM
IC50 [43]: 110 nM
IC50 [44]: 709 nM
IC50 [45]: 300 nM
Activity [46]: 11%
IC50 [47]: 110 nM
Activity [48]: 21.2%
Activity [49]: 20.6%
Activity [50]: 3.8%
IC50 [51]: 60 nM
Activity [52]: 14.5%
Activity [53]: 83.5%
IC50 [54]: 4000 nM

CC[C@@]1(O)C(=O)OCc2c1cc1n(c2=O)Cc2c-1nc1ccc(O)cc1c2/C=N/OCCCCCC(=O)NCCSSCCNC(=O)/C(Cc1ccc(O)c(Br)c1)=N\O
IC50 [8]: 9.12 nM
IC50 [13]: 410 nM
IC50 [18]: 200 nM
IC50 [25]: 880 nM
IC50 [27]: 253 nM
IC50 [29]: Not Active
IC50 [44]: 1490 nM
